HIF activator – HIF pathway transcriptional activation | hit rate 0.32% among 300,000 | U2OS HRE-luciferase reporter, luminescence; normalized: DMSO 0%, desferrioxamine 100% | activation, % at 7.5 µM (by protocol);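 active means mean activation of at least 10% of the iron chelator positive control signal, with at least half of replicates also reaching 10%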
HCV NS3 hel inh – HCV NS3 helicase inhibition | AID 1800 | NS3 helicase DNA unwinding, Cy5 molecular beacon fluorescence | inhibition, % at 10.9 µM | hit rate 0.56% among 290,000;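 active means inhibition above the mean of all tested compounds plus 3 SD, set per campaign, cut at about 35% in these data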;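 further: 0% = DMSO wells and 100% = thioflavine S control wells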
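Measured by: Cy5 fluorescence, 0 and 60 min reads / Assay system: NS3 helicase fragment of HCV / Control set: low DMSO, high thioflavine S at 110 µM / Times: 1 h reaction at 25 °C, ATP-initiated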
FID counter – displaces DNA intercalator in HCV helicase counter-screen. DNA fluorescent intercalator displacement, fluorescence. inhibition, % at 7.9 µM. hit rate 0.17% among 290,000; in the data active means inhibition above about 37%;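 further: 0% = vehicle and 100% = reference compound; higher means more ethidium bromide displaced from hairpin DNA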
PP1 counter – blocks human PP1-alpha phosphatase, a PP5 counter-screen; inhibition, % at 6.7 µM; hit rate 0.9% among 320,000; purified PP1alpha, OMFP fluorescence;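 active means inhibition above the mean inhibition of all tested compounds plus 3 SD, computed separately for each screening campaign, cut at about 15% in these data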
Target sequence (P62136 whole entry, looked up): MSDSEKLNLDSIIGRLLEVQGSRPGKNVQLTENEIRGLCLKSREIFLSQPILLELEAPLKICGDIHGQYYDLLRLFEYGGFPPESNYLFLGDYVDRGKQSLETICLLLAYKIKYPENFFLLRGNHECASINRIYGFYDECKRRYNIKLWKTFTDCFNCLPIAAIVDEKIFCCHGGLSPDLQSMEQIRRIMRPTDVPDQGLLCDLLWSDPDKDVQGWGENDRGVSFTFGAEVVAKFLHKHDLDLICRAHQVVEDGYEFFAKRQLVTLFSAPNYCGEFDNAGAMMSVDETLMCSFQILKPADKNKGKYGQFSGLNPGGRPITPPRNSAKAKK
PP5 primary – inhibitors of human protein phosphatase 5 (PP5) | P53041 | purified PP5c, OMFP substrate fluorescence | inhibition, % at 6.7 µM | hit rate 0.18% among 320,000 | AID 1987;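 active means inhibition above the campaign's mean inhibition across all tested compounds plus 3 SD, cut at about 9.5% in these data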;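 further: 0% = DMSO only and 100% = 100 µM cantharidin control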
* = called active by the depositor. This is a sample that favours compounds with a hit; in the whole collection about 1.9% have one here.

For O=C(O)c1ccccc1C(=O)Nc1cccc([N+](=O)[O-])c1 the results were HIF activator 0, HCV NS3 hel inh 6, FID counter 3, PP1 counter 1 and PP5 primary -3.
CCC(=O)NC(c1ccccc1OC)c1ccc2cccnc2c1O (stereo not given) was read as HIF activator 35*, HCV NS3 hel inh 11, FID counter -17, PP1 counter 0 and PP5 primary 1.
Screening CCCCN(CC)CCNC(=O)CCC(=O)Nc1ccc2nc(N3CCN(C)CC3)cc(C)c2c1 returned HIF activator 0, HCV NS3 hel inh -1, FID counter 41*, PP1 counter -1 and PP5 primary 3.
Screening Cc1cc(C(=O)Cn2nc(C(=O)O)c3ccccc3c2=O)c(C)n1-c1ccc(OC(F)F)cc1 returned HIF activator -12, HCV NS3 hel inh 13, FID counter -17, PP1 counter 16* and PP5 primary 0.
Screening COCCCN=C1NN=C(c2cc(C)n(-c3ccccc3)c2C)CS1 returned HIF activator 0, HCV NS3 hel inh 1, FID counter -18, PP1 counter 9 and PP5 primary 4.
For O=C(N/N=C/c1ccccc1)C1CCCN1C(=O)c1cc([N+](=O)[O-])cc([N+](=O)[O-])c1 (stereo not given) the results were HCV NS3 hel inh -1 and FID counter -12.
`Cc1ccccc1N1C(=O)c2cc(S(N)(=O)=O)c(Cl)cc2NC1C` (stereo not given) gave PP1 counter -3 and PP5 primary 5.
Screening CCOC(=O)N1CCN(S(=O)(=O)c2ccc(C(=O)NNc3nc4ccc(Cl)cc4s3)cc2)CC1 returned HIF activator 0, HCV NS3 hel inh -4, FID counter -20, PP1 counter 16* and PP5 primary 0.
Screening O=C(NCc1n[nH]c(=S)n1-c1cccc(C(F)(F)F)c1)c1ccco1 returned HIF activator 0, HCV NS3 hel inh 4, FID counter -15, PP1 counter -12 and PP5 primary -7.
For NC(N)=N/N=C/c1ccc(OCc2ccccc2Cl)cc1 the results were HIF activator 0, HCV NS3 hel inh -87, FID counter 28, PP1 counter 17* and PP5 primary 4.
For COc1ccccc1NC(=O)O/N=C(\N)c1ccccc1 the results were HIF activator 0, HCV NS3 hel inh -2, FID counter -1, PP1 counter 5 and PP5 primary 0.
For COc1cc(-c2nc3cnccn3c2NC(C)(C)CC(C)(C)C)ccc1O the results were HIF activator 0, HCV NS3 hel inh -3, FID counter -40, PP1 counter 6 and PP5 primary 1.
Screening O=C(O)c1[nH]c2ccccc2c1C(c1cc(Cl)cc([N+](=O)[O-])c1O)c1c(C(=O)O)[nH]c2ccccc12 returned HIF activator -32, HCV NS3 hel inh -31, FID counter 4, PP1 counter 15* and PP5 primary 1.
For O=C(C1=C(O)C(=O)N(CCN2CCOCC2)C1c1ccc(Cl)cc1)c1cc2ccccc2o1 (stereo not given) the results were HIF activator 0, HCV NS3 hel inh 13, FID counter -69, PP1 counter 19* and PP5 primary 4.
For O=C(NCN1CCOCC1)c1cnccn1 the results were HIF activator -1, HCV NS3 hel inh -5, FID counter -6, PP1 counter -3 and PP5 primary 2.
`COc1cccc(CNC(=O)C(C(=O)NCc2cccc(OC)c2)c2ncc(C(F)(F)F)cc2Cl)c1` gave HIF activator -1, HCV NS3 hel inh 2, FID counter 1, PP1 counter 2 and PP5 primary -1.
For Cc1cccc(CNc2ccc(C(CC(N)=O)NC(=O)Cc3cccc4ccccc34)cc2[N+](=O)[O-])c1 (stereo not given) the results were HIF activator -1, PP1 counter 17* and PP5 primary 2.
CCn1c(SCC(=O)NCc2ccccc2)nnc1C(CO)NC(=O)c1ccccc1 (stereo not given) was read as HIF activator 0, HCV NS3 hel inh -2, FID counter -9, PP1 counter -2 and PP5 primary 1.
`CCOc1ccc2c(C)c(Cl)c(=O)oc2c1` gave HIF activator 96*, HCV NS3 hel inh 6, FID counter 0, PP1 counter -1 and PP5 primary -2.
CCN(CC)CCCN(C(=O)c1ccc(OC)cc1)c1nc(-c2ccc(OC)cc2)cs1 was read as HIF activator -19, HCV NS3 hel inh -82, FID counter 44*, PP1 counter -2 and PP5 primary 2.
For Cc1cc(C)c(NC(=O)CO/N=C2\CCCc3nonc32)c(C)c1 the results were HIF activator 0, HCV NS3 hel inh -2, FID counter 0, PP1 counter -15 and PP5 primary -6.
`Oc1c(C=C2N=c3ccccc3=N2)sc(=S)n1-c1ccccc1` gave HIF activator 22*, HCV NS3 hel inh 12, FID counter -12, PP1 counter 0 and PP5 primary 3.
Screening Cc1cccc(NCc2ccccc2)c1 returned HIF activator 0, HCV NS3 hel inh -3, FID counter 1, PP1 counter 1 and PP5 primary 1.
For Cc1ccc(NC(=O)c2cncc(Br)c2)cc1S(=O)(=O)N(C)C the results were HIF activator 2, HCV NS3 hel inh 5, FID counter -11, PP1 counter 1 and PP5 primary 2.
COc1cc(C2Nc3cccc4cccc(c34)N2)cc(OC)c1O was read as HCV NS3 hel inh 1, FID counter 4, PP1 counter 36* and PP5 primary -1.
c1ccc(Oc2nnc(-c3cccs3)c3ccccc23)cc1 was read as HIF activator -1, HCV NS3 hel inh -3, FID counter 0, PP1 counter 16* and PP5 primary 1.
Screening O=c1cc(O)c2c(=O)n(-c3ccccc3)c3c(c2o1)CCCCCC3 returned HIF activator 0, HCV NS3 hel inh -1, FID counter 3, PP1 counter 17* and PP5 primary 3.
CC(=O)NC(c1cccs1)c1cc([N+](=O)[O-])c2cccnc2c1O (stereo not given) was read as HIF activator 18*, HCV NS3 hel inh 16, FID counter 0, PP1 counter 14 and PP5 primary 5.
Screening CCN(CC(=O)Nc1cc(Cl)ccc1C)C(=O)COc1cccc2c1OC(C)(C)C2 returned HIF activator 0, HCV NS3 hel inh -12, FID counter -38, PP1 counter 0 and PP5 primary 2.
For O=C(COc1ccc(/C=N/NC(=O)c2ccncc2)cc1)Nc1ccc([N+](=O)[O-])cc1 the results were HIF activator 0, HCV NS3 hel inh -25, FID counter -5, PP1 counter -3 and PP5 primary 1.
Screening CCOc1ccc(C(=O)NNC(=O)CCNC(=O)c2ccco2)cc1OC returned HIF activator 0, PP1 counter -6 and PP5 primary -1.
Cc1nnc(-c2cnn(C)c2N)n1Cc1cccc(Cl)c1 was read as HIF activator 1, HCV NS3 hel inh -6, FID counter -1, PP1 counter 0 and PP5 primary 0.

Screening results as filed in PubChem BioAssay.
